Results: ChEMBL document CHEMBL1938318, “Design, synthesis and evaluation of novel molecules with a diphenyl ether nucleus as potential antitubercular agents” (Bioorg Med Chem Lett, 2012)
Converted amounts (≈) assume the structure as drawn.

Key:
[1] = Growth inhibition of human HepG2 cells at 20 uM after 48 hrs by MTT assay; assay type: cell-based; settings: read-out: GI
Procedure, shortened: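 Cells seeded at 2500/well, cultured 24 h, then exposed to compound at 20 μM for 48 h. MTT (20 μL of 5 mg/ml stock) added for 2.5 h at 37 °C. Supernatant removed, formazan dissolved in DMSO with 15–20 min shaking, absorbance read at 570 nm. Inhibitory rate is the mean of three independent experiments.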

[2] = system: Mycobacterium tuberculosis; test: Antitubercular activity against Mycobacterium tuberculosis H37Rv after 7 to 11 days by microdilution method; assay type: functional
Procedure, shortened: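 M. tuberculosis H37Rv grown in Middlebrook 7H9 with OADC, diluted in 7H9-OADC to 10⁴ CFU/mL and added to serial compound dilutions in 96-well microdilution plates. Incubated at 37 °C in humidified incubator, growth scored visually. MIC = lowest concentration with growth similar to 10 CFU inoculum-only well; isoniazid positive control.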

Question: Which results are given for `O=C(Cc1cccc(Oc2ccccc2)c1)Nc1cccc2ccccc12`?
Answer: inhibition at 48 h, 20 µM [1]: 3.31%; MIC [2]: 64 µg/mL (≈ 181 µM); MIC90 [2]: 32 µg/mL (≈ 90.5 µM)

Question: With `O=C(Nc1cccc(Cl)c1)c1cccc(Oc2ccccc2)c1` as the compound, how does the inhibition at 48 h, 20 µM [1] read?
Answer: 7.07%

Question: And the MIC [2]?
Answer: 32 µg/mL (≈ 98.8 µM)

Question: And the MIC90 [2]?
Answer: 16 µg/mL (≈ 49.4 µM)

Question: Which inhibition at 48 h, 20 µM [1] does the source give for `O=C(Cc1cccc(Oc2ccccc2)c1)Nc1ccc(Br)cc1Cl` here?
Answer: 12.8%

Question: And the MIC [2]?
Answer: 32 µg/mL (≈ 76.8 µM)

Question: What about the MIC90 [2] of the same compound?
Answer: 16 µg/mL (≈ 38.4 µM)

Question: Which results are given for `Cc1ccc(NC(=O)Cc2cccc(Oc3ccccc3)c2)nc1`?
Answer: inhibition at 48 h, 20 µM [1]: 12.2%; MIC [2]: 32 µg/mL (≈ 101 µM); MIC90 [2]: 8 µg/mL (≈ 25.1 µM)

Question: With `O=C(Cc1cccc(Oc2ccccc2)c1)Nc1nccs1` as the compound, how does the inhibition at 48 h, 20 µM [1] read?
Answer: 39.9%

Question: What about the MIC [2] of the same compound?
Answer: 32 µg/mL (≈ 103 µM)

Question: What about the MIC90 [2] of the same compound?
Answer: 16 µg/mL (≈ 51.6 µM)

Question: With `O=C(Cc1cccc(Oc2ccccc2)c1)Nc1cccc(Cl)c1` as the compound, how does the inhibition at 48 h, 20 µM [1] read?
Answer: 7.95%

Question: And the MIC [2]?
Answer: 32 µg/mL (≈ 94.7 µM)

Question: What about the MIC90 [2] of the same compound?
Answer: 16 µg/mL (≈ 47.4 µM)

Question: For `O=C(Cc1cccc(Oc2ccccc2)c1)Nc1ccc(OC(F)(F)F)cc1`, which inhibition at 48 h, 20 µM [1] is on record?
Answer: 4.71%

Question: And the MIC [2]?
Answer: 32 µg/mL (≈ 82.6 µM)

Question: And the MIC90 [2]?
Answer: 16 µg/mL (≈ 41.3 µM)

Question: What does the source list for `O=C(Nc1cccc(Cl)c1)c1ccc(Oc2ccccc2)cc1`?
Answer: inhibition at 48 h, 20 µM [1]: 29.2%; MIC [2]: 32 µg/mL (≈ 98.8 µM); MIC90 [2]: 16 µg/mL (≈ 49.4 µM)

Question: With `N#Cc1ccccc1NC(=O)Cc1cccc(Oc2ccccc2)c1` as the compound, how does the inhibition at 48 h, 20 µM [1] read?
Answer: 19.1%

Question: What about the MIC [2] of the same compound?
Answer: 32 µg/mL (≈ 97.5 µM)

Question: With `O=C(CCCc1cccc(Oc2ccccc2)c1)Nc1cccc(Cl)c1` as the compound, how does the MIC [2] read?
Answer: 32 µg/mL (≈ 87.5 µM)

Question: What about the MIC90 [2] of the same compound?
Answer: 16 µg/mL (≈ 43.7 µM)

Question: With `COc1ccc(NC(=O)Cc2cccc(Oc3ccccc3)c2)c(OC)c1` as the compound, how does the inhibition at 48 h, 20 µM [1] read?
Answer: 4.11%

Question: What about the MIC [2] of the same compound?
Answer: 32 µg/mL (≈ 88.1 µM)

Question: With `O=C(Cc1cccc(Oc2ccc(Cl)cc2)c1)Nc1cccc(Cl)c1` as the compound, how does the inhibition at 48 h, 20 µM [1] read?
Answer: 27.1%

Question: What about the MIC [2] of the same compound?
Answer: 32 µg/mL (≈ 86 µM)

Question: And the MIC90 [2]?
Answer: 16 µg/mL (≈ 43 µM)

Question: For `NNC(=O)c1ccncc1` [ISONIAZID], which inhibition at 48 h, 20 µM [1] is on record?
Answer: 3.51%

Question: And the MIC [2]?
Answer: 0.0625 µg/mL (≈ 0.456 µM)

Question: And the MIC90 [2]?
Answer: 0.0625 µg/mL (≈ 0.456 µM)

Question: What does the source list for `COc1ccc2nc(NC(=O)Cc3cccc(Oc4ccccc4)c3)sc2c1`?
Answer: inhibition at 48 h, 20 µM [1]: 4.29%; MIC [2]: 16 µg/mL (≈ 41 µM); MIC90 [2]: 8 µg/mL (≈ 20.5 µM)

Question: For `O=C(Cc1cccc(Oc2ccccc2)c1)Nc1ccc([N+](=O)[O-])cc1`, which inhibition at 48 h, 20 µM [1] is on record?
Answer: 36.4%

Question: And the MIC [2]?
Answer: 32 µg/mL (≈ 91.9 µM)

Question: What about the MIC90 [2] of the same compound?
Answer: 8 µg/mL (≈ 23 µM)

Question: Which inhibition at 48 h, 20 µM [1] does the source give for `O=C(Cc1cccc(Oc2ccccc2)c1)Nc1cccc([N+](=O)[O-])c1` here?
Answer: 0.95%

Question: What about the MIC [2] of the same compound?
Answer: 32 µg/mL (≈ 91.9 µM)

Question: And the MIC90 [2]?
Answer: 16 µg/mL (≈ 45.9 µM)

Question: With `O=C(Cc1cccc(Oc2ccccc2)c1)Nc1ccc(C(F)(F)F)cc1` as the compound, how does the inhibition at 48 h, 20 µM [1] read?
Answer: 10.3%

Question: What about the MIC [2] of the same compound?
Answer: 32 µg/mL (≈ 86.2 µM)

Question: What about the MIC90 [2] of the same compound?
Answer: 8 µg/mL (≈ 21.5 µM)

Question: Which inhibition at 48 h, 20 µM [1] does the source give for `O=C(Cc1cccc(Oc2ccccc2)c1)NC(c1ccccc1)c1ccccc1` here?
Answer: 4.84%

Question: And the MIC [2]?
Answer: 32 µg/mL (≈ 81.3 µM)

Question: What about the MIC90 [2] of the same compound?
Answer: 8 µg/mL (≈ 20.3 µM)

Question: For `O=C(Cc1cccc(Oc2ccccc2)c1)Nc1ccc(F)c(F)c1`, which inhibition at 48 h, 20 µM [1] is on record?
Answer: 26.7%

Question: What about the MIC [2] of the same compound?
Answer: 32 µg/mL (≈ 94.3 µM)

Question: What about the MIC90 [2] of the same compound?
Answer: 8 µg/mL (≈ 23.6 µM)

Question: With `O=C(Cc1cccc(Oc2ccccc2)c1)Nc1ccc(Cl)c(Cl)c1` as the compound, how does the inhibition at 48 h, 20 µM [1] read?
Answer: 7%

Question: What about the MIC [2] of the same compound?
Answer: 4 µg/mL (≈ 10.7 µM)

Question: With `O=C(Cc1cccc(Oc2ccccc2)c1)Nc1ccc(Br)cc1` as the compound, how does the inhibition at 48 h, 20 µM [1] read?
Answer: 15.7%

Question: And the MIC [2]?
Answer: 64 µg/mL (≈ 167 µM)

Question: And the MIC90 [2]?
Answer: 16 µg/mL (≈ 41.9 µM)

Question: What does the source list for `O=C(Cc1cccc(Oc2ccc(F)cc2)c1)Nc1cccc(Cl)c1`?
Answer: inhibition at 48 h, 20 µM [1]: 23.5%; MIC [2]: 32 µg/mL (≈ 89.9 µM); MIC90 [2]: 16 µg/mL (≈ 45 µM)

Question: With `O=C(CCc1cccc(Oc2ccccc2)c1)Nc1cccc(Cl)c1` as the compound, how does the inhibition at 48 h, 20 µM [1] read?
Answer: 25.1%

Question: What about the MIC [2] of the same compound?
Answer: 32 µg/mL (≈ 91 µM)

Question: What about the MIC90 [2] of the same compound?
Answer: 16 µg/mL (≈ 45.5 µM)
